ChEMBL document CHEMBL4118021, “Studies of TAK1-centered polypharmacology with novel covalent TAK1 inhibitors” (Bioorg Med Chem, 2017)
One block for each molecule: values may come before it. Calls of active or inactive are those of the source. No cut-off for these calls is given here.

Assays:
[1] = molecular target: Receptor-interacting serine/threonine-protein kinase 4 (Homo sapiens) (UniProt P57078); test: Inhibition of ANKRD3 in human SKCO1 cells at 1 uM after 4 hrs using biotin labeled TWLAIKCSPSLHVDDR probe by mass-spectrometric analysis relative to control; format: cell-based
Receptor-interacting serine/threonine-protein kinase 4 (Homo sapiens), sequence (P57078 whole entry): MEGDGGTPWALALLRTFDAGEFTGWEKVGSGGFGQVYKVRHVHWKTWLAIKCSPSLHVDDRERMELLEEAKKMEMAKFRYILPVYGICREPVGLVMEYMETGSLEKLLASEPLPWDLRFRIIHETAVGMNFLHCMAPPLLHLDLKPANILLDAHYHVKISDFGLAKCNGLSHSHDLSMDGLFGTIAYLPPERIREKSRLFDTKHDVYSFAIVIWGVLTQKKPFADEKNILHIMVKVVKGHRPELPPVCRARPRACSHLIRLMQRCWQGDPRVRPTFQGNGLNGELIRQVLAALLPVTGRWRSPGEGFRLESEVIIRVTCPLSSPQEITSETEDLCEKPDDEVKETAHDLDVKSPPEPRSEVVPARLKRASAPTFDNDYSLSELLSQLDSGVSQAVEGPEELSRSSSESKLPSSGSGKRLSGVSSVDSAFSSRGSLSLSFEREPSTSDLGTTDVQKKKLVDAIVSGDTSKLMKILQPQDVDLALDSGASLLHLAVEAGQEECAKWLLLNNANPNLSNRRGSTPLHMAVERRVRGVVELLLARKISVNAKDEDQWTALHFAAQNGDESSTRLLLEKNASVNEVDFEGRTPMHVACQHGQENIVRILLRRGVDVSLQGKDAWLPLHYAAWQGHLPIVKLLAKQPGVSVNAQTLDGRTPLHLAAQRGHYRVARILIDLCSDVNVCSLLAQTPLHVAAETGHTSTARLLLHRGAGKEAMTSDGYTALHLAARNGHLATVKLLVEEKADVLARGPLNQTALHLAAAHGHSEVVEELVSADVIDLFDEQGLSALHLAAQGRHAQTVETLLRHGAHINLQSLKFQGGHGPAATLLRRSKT

[2] = molecular target: Tyrosine-protein kinase Fyn (Homo sapiens) (UniProt P06241); test: Inhibition of FYN in human SKCO1 cells at 1 uM after 4 hrs using biotin labeled VAIKTLKPGTMSPESFLEEAQIMK probe by mass-spectrometric analysis relative to control; format: cell-based
[3] = molecular target: T1, Dual specificity mitogen-activated protein kinase kinase 3 (Homo sapiens) (UniProt P46734); test: Inhibition of full length human MEK3 (1 to 318 residues) expressed in mammalian expression system assessed as enzyme activity at 1 uM by KINOMEScan assay relative to control; set-up: scale not given: the % may be the effect or the level left
T1 sequence (whole entry): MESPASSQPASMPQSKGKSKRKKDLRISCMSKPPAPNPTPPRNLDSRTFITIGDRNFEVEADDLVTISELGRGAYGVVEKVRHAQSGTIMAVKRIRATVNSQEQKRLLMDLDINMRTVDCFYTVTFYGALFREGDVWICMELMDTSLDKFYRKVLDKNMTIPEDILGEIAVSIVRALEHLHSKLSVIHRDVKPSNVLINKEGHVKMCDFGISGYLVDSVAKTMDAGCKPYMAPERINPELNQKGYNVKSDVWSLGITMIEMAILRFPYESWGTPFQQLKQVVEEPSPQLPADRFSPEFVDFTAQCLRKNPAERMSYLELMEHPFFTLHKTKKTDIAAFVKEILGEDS
Outline: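 In vitro ATP-site competition binding assay (KinomeScan) across a panel of 456 kinases. Compound was tested at 1 and 10 μM. The read-out is the binding inhibition score relative to control.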

[4] = molecular target: T2, Serine/threonine-protein kinase Nek9 (Homo sapiens) (UniProt Q8TD19); test: Binding affinity to NEK9 in human NCI-H23 cells at 1 uM by mass spectrometry based pull down assay; format: cell-based
T2 sequence (whole entry): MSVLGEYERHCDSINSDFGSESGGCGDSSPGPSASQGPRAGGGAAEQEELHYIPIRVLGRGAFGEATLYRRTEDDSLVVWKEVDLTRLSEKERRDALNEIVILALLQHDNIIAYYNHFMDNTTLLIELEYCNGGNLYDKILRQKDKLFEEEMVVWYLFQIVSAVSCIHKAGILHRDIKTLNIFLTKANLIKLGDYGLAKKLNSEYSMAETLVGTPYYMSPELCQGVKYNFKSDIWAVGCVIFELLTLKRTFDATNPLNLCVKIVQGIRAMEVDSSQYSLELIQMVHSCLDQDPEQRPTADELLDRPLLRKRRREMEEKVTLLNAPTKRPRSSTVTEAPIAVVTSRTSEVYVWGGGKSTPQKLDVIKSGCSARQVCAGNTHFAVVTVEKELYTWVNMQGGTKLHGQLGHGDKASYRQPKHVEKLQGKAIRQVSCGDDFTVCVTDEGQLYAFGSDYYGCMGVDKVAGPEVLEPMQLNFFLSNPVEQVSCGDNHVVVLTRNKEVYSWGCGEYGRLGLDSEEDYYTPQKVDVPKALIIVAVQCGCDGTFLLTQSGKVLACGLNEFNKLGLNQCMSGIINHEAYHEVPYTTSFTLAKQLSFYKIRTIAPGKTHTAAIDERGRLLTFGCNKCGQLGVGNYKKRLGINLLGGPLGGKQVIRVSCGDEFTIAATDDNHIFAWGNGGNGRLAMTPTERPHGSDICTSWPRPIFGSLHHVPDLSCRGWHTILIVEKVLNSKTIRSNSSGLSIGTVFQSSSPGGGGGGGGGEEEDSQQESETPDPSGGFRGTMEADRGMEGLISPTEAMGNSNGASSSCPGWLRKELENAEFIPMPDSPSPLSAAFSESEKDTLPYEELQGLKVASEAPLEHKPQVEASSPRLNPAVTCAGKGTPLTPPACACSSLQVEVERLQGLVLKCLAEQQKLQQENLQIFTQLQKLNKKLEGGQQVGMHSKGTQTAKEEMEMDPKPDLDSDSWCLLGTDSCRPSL

[5] = molecular target: Transmembrane emp24 domain-containing protein 10 (Homo sapiens) (UniProt P49755); test: Binding affinity to TMED10 in human NCI-H358 cells at 1 uM by mass spectrometry based pull down assay; format: cell-based
Transmembrane emp24 domain-containing protein 10 (Homo sapiens), sequence (P49755 whole entry, the tested form may be a part): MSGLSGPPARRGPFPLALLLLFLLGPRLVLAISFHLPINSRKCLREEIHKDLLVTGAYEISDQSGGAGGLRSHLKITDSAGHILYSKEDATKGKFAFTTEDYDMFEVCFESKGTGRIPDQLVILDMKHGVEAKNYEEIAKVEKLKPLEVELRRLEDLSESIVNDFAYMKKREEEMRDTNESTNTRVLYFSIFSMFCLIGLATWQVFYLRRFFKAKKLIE

[6] = molecular target: AP2-associated protein kinase 1 (Homo sapiens) (UniProt Q2M2I8); test: Binding affinity to AAK1 in human NCI-H23 cells at 1 uM by mass spectrometry based pull down assay; format: cell-based
Outline: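 NCI-H23 or NCI-H358 cells were grown and lysed. Lysates were incubated overnight at 4 °C with 1 μM biotinylated covalent probe or DMSO, then pulled down on streptavidin beads. Proteins were run on polyacrylamide gels and stained with Coomassie. Bands were excised, digested and identified by mass spectrometry.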

[7] = molecular target: Cysteine and glycine-rich protein 1 (Homo sapiens) (UniProt P21291); test: Binding affinity to CSRP1 in human NCI-H23 cells at 1 uM by mass spectrometry based pull down assay; format: cell-based
Cysteine and glycine-rich protein 1 (Homo sapiens), sequence (P21291 whole entry): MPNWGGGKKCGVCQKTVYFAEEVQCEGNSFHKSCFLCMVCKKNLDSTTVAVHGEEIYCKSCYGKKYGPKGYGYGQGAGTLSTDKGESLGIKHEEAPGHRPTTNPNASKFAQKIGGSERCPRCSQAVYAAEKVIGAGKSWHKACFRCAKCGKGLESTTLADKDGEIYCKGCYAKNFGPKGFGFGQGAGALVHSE

[8] = molecular target: Ribonucleoside-diphosphate reductase large subunit (Homo sapiens) (UniProt P23921); test: Binding affinity to RRM1 in human NCI-H23 cells at 1 uM by mass spectrometry based pull down assay; format: cell-based
[9] = molecular target: Spermidine synthase (Homo sapiens) (UniProt P19623); test: Binding affinity to SRM in human NCI-H23 cells at 1 uM by mass spectrometry based pull down assay; format: cell-based
Spermidine synthase (Homo sapiens), sequence (P19623 whole entry): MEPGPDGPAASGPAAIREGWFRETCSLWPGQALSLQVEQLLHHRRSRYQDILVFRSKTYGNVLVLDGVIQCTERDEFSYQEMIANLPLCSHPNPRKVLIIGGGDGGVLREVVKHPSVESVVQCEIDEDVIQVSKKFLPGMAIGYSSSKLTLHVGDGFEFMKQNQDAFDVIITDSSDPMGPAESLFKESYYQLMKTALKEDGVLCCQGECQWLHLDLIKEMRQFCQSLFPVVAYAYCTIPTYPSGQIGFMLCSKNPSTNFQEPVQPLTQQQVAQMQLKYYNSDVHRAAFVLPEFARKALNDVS

[10] = molecular target: Dual specificity mitogen-activated protein kinase kinase 1 (Homo sapiens) (UniProt Q02750); test: Binding affinity to MAP2K1 in human NCI-H358 cells at 1 uM by mass spectrometry based pull down assay; format: cell-based
[11] = molecular target: Nucleoside diphosphate kinase A/B (Homo sapiens) (UniProt P15531+P22392); test: Binding affinity to NME1-NME2 in human NCI-H23 cells at 1 uM by mass spectrometry based pull down assay; format: cell-based
Nucleoside diphosphate kinase A/B (Homo sapiens), sequence (P15531 whole entry, looked up): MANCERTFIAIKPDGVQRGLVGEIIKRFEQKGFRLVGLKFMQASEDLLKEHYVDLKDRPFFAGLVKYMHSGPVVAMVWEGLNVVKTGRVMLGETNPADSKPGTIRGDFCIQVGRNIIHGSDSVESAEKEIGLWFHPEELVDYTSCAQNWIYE
Nucleoside diphosphate kinase A/B (Homo sapiens), sequence (P22392 whole entry, looked up): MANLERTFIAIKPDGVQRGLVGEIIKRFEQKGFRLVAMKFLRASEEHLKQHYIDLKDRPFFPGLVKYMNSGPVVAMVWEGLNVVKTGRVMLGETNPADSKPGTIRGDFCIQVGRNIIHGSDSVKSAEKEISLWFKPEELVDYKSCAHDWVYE

[12] = molecular target: Heterogeneous nuclear ribonucleoprotein H2 (Homo sapiens) (UniProt P55795); test: Binding affinity to HNRNPH2 in human NCI-H358 cells at 1 uM by mass spectrometry based pull down assay; format: cell-based
[13] = molecular target: Acidic leucine-rich nuclear phosphoprotein 32 family member A (Homo sapiens) (UniProt P39687); test: Binding affinity to ANP32A in human NCI-H358 cells at 1 uM by mass spectrometry based pull down assay; format: cell-based
Acidic leucine-rich nuclear phosphoprotein 32 family member A (Homo sapiens), sequence (P39687 whole entry): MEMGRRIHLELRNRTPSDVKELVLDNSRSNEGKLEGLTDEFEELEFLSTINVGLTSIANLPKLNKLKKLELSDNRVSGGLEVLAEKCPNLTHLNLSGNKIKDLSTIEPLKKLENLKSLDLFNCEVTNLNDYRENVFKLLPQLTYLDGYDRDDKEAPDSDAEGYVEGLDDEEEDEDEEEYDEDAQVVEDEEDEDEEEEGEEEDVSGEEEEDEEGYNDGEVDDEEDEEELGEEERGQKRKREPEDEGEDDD

[14] = molecular target: Translation initiation factor eIF2B subunit gamma (Homo sapiens) (UniProt Q9NR50); test: Binding affinity to EIF2B3 in human NCI-H23 cells at 1 uM by mass spectrometry based pull down assay; format: cell-based
Translation initiation factor eIF2B subunit gamma (Homo sapiens), sequence (Q9NR50 whole entry): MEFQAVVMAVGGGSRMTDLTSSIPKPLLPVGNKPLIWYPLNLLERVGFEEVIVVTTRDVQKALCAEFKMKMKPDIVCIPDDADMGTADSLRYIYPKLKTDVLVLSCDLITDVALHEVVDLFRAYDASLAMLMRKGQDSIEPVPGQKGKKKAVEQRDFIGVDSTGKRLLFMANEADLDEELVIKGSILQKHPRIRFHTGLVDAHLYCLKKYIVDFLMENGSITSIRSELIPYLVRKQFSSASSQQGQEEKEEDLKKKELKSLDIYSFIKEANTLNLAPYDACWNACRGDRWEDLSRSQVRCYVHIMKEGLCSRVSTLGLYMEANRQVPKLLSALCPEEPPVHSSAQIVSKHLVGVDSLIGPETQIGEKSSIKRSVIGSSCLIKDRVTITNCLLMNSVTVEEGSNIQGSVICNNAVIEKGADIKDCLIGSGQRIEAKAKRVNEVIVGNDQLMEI

[15] = molecular target: T-complex protein 1 subunit theta (Homo sapiens) (UniProt P50990); test: Binding affinity to CCT8 in human NCI-H358 cells at 1 uM by mass spectrometry based pull down assay; format: cell-based
T-complex protein 1 subunit theta (Homo sapiens), sequence (P50990 whole entry, one chain of several): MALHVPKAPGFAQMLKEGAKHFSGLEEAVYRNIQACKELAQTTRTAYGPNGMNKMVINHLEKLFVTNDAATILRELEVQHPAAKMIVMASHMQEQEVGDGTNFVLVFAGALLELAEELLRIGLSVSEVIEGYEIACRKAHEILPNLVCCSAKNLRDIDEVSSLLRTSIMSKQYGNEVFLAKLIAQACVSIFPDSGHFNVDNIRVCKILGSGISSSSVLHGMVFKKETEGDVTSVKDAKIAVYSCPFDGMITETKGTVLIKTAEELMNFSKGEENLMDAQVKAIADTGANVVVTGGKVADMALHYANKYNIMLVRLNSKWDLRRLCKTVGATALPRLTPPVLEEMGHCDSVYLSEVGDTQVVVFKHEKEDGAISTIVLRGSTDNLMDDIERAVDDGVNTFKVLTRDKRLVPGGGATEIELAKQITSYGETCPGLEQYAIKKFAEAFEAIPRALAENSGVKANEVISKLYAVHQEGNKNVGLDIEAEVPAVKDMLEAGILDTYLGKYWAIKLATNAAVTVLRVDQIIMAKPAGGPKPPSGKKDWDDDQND

[16] = molecular target: Constitutive coactivator of PPAR-gamma-like protein 1 (Homo sapiens) (UniProt Q9NZB2); test: Binding affinity to FAM120A in human NCI-H358 cells at 1 uM by mass spectrometry based pull down assay; format: cell-based
Constitutive coactivator of PPAR-gamma-like protein 1 (Homo sapiens), sequence (Q9NZB2 whole entry): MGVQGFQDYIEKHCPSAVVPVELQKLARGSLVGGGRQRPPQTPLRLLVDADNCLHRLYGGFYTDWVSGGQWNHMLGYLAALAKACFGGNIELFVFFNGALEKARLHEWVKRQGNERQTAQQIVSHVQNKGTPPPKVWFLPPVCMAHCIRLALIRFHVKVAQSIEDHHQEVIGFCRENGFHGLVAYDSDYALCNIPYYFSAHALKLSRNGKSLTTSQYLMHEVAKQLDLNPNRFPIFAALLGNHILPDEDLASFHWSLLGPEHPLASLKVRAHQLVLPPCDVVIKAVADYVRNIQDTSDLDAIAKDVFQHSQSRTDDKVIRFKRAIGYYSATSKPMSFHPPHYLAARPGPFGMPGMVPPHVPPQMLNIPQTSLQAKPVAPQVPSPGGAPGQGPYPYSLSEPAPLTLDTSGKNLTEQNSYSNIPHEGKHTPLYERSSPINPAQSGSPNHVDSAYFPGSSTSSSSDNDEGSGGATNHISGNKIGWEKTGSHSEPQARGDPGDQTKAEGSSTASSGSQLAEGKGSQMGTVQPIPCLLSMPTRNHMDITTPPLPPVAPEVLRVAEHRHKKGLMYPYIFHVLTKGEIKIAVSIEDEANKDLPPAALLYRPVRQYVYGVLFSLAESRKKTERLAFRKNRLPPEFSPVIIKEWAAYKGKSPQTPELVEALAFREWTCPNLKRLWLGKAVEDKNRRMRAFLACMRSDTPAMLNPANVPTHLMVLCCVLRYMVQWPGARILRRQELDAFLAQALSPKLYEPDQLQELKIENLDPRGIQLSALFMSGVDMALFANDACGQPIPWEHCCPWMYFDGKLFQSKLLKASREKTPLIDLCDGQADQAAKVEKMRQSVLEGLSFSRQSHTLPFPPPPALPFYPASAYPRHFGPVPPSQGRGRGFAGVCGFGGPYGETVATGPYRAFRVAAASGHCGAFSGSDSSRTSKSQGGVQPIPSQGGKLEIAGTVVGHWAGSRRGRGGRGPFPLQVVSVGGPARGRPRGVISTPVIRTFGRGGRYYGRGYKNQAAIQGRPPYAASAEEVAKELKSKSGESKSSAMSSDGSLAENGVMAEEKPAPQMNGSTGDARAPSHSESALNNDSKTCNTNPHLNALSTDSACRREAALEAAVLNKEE

[17] = molecular target: Protein disulfide-isomerase (Homo sapiens) (UniProt P07237); test: Binding affinity to P4HB in human NCI-H358 cells at 1 uM by mass spectrometry based pull down assay; format: cell-based
Protein disulfide-isomerase (Homo sapiens), sequence (P07237 18-508 limits assumed): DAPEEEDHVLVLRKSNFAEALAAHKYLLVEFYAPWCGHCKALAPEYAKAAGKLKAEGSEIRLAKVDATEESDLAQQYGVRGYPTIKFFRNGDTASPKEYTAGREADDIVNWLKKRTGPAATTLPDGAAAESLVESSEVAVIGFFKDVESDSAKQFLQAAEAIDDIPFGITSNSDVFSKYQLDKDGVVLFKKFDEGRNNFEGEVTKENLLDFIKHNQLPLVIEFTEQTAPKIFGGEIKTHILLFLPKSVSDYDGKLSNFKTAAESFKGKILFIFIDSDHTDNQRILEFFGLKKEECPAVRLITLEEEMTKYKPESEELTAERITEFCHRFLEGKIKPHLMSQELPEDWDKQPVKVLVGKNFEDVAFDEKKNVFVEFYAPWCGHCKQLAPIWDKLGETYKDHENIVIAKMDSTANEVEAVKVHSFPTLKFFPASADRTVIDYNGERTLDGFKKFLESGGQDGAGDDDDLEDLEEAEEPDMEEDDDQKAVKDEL

Structure (SMILES): C=CC(=O)Nc1ccccc1Nc1nc(Nc2ccc(N3CCN(C)CC3)cc2)ncc1Cl
inhibition [1]: -0.1%
inhibition [2]: 8.3%

Structure (SMILES): COc1cc(O)c2c(c1)/C=C/C[C@H](O)[C@H](O)C(=O)/C=C\C[C@H](C)OC2=O
Activity [3]: 22%

Activity [5]: Active
Activity [6]: Active
Activity [7]: Active
Activity [8]: Active
Activity [9]: Active
Activity [10]: Active
Activity [11]: Active
Activity [12]: Active
Activity [13]: Active
Activity [14]: Active
Activity [15]: Active
Activity [16]: Active
Activity [17]: Active
Structure (SMILES): C=CC(=O)Nc1ccccc1Nc1nc(Nc2ccc(N3CCN(CCOCCOCCOCCNC(=O)CCCC[C@@H]4SC[C@@H]5NC(=O)N[C@@H]54)CC3)cc2)ncc1Cl
Activity [4]: Active
